Bridge positions count the residues as written; N and C are the ends. Square brackets hold non-standard residues; d marks the D form. Ends that are not written are not given here. I, II: the chains in the order shown. propargylglycine(fluorescein) = propargylglycine labeled with fluorescein azide by click chemistry; PEG10 = NCCOCCOCCOCCOCCOCCOCCOCCOCCOCCOCCC(=O)O
Legend:
[1] = target: hPD-L1 on the surface of CHO cells (Homo sapiens, UniProt Q9NZQ7); assay: Flow cytometry binding to CHO hPD-L1 cells; format: cell-based; details: flow cytometry (Figure S15D)
hPD-L1 on the surface of CHO cells, sequence (Q9NZQ7 19-290): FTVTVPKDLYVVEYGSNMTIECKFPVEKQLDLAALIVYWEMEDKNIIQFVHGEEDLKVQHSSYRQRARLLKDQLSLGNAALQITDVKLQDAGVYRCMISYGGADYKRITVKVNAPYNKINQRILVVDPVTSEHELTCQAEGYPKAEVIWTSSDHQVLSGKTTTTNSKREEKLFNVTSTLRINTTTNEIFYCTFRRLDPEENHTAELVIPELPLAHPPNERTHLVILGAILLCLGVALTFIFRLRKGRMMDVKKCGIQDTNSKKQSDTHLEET

MDA-MB-468 cells = assay: Flow cytometry binding to hPD-L1-negative MDA-MB-468 cells; format: cell-based, human; details: SPAM2-fluorescein dilution series
How it was run: (§1)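 CHO cells stably transfected with hPD-L2, or MDA-MB-468 cells, were grown in DMEM with 10% heat-inactivated FBS. They were lifted with trypsin-EDTA and resuspended in serum-free medium at 200,000 cells per well. Cells were incubated 1 h at 4°C in the dark with a dilution series of fluorescein-conjugated test peptide in cold 1:1 PBS:SF medium. After three cold-PBS washes, live single-cell fluorescence was read by flow cytometry (488 nm excitation).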

[2] = cited from earlier work
[3] = Far-UV CD thermal denaturation; format: physicochemical; details: pH 6.5, 0-90°C
How it was run: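 Peptide was prepared in PB/MeOH 80:20 (15 mM PB pH 6.5 or 50 mM pH 4.5) at 17–70 μM, set by UV absorbance, in a 0.1 cm quartz cuvette. Far-UV spectra were taken at 190–270 nm, averaged over eight scans, with solvent blank subtracted. The ramp ran 0–90°C at 45°C per hour under nitrogen. Melts used molar ellipticity at 220 or 222 nm; first-derivative maxima gave transitions.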

hPD-L1 = hPD-L1 (Homo sapiens, UniProt Q9NZQ7); assay: Biolayer interferometry; format: binding
hPD-L1, sequence (Q9NZQ7 19-238 limits assumed): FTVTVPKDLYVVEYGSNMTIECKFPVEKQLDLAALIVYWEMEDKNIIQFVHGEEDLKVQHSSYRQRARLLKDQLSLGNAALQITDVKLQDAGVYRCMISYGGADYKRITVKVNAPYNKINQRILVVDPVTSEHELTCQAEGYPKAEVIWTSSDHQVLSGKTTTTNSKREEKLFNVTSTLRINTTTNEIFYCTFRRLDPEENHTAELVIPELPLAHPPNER
How it was run: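 Extracellular-domain hPD-L1 was expressed in HEK293F cells, Ni-NTA purified and BirA-biotinylated. At 1 μg mL−1 it was loaded onto streptavidin biosensors to 1.4 nm, with PD-L1-free sensors as reference. Association ran 180 s and dissociation 900 s in assay buffer. Sensorgrams were normalized to no-peptide and globally fit to a 1:1 Langmuir model. Duplicates; means and fitting errors reported.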

[4] = target: T1, human PD-L2 (hPD-L2) on CHO cells (Homo sapiens, UniProt Q9BQ51); assay: Flow cytometry binding to CHO cells expressing human PD-L2; format: cell-based; details: highest concentration tested, 1200 nM (Figure S15E)
T1 sequence (Q9BQ51 20-273): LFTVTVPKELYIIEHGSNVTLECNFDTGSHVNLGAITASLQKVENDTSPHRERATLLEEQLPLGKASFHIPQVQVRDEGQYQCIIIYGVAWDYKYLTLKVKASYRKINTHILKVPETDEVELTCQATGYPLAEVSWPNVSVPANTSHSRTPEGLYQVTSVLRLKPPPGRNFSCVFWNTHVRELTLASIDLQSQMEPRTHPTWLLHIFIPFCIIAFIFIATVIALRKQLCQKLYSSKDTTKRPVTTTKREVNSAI
How it was run: as §1

[5] = target: mouse PD-L1 (mPD-L1) on CHO cells (Mus musculus, UniProt Q9EP73); assay: Flow cytometry binding to CHO cells expressing mouse PD-L1; format: cell-based; details: highest concentration tested, 1200 nM (Figure S15E)
mouse PD-L1 (mPD-L1) on CHO cells, sequence (Q9EP73 19-290): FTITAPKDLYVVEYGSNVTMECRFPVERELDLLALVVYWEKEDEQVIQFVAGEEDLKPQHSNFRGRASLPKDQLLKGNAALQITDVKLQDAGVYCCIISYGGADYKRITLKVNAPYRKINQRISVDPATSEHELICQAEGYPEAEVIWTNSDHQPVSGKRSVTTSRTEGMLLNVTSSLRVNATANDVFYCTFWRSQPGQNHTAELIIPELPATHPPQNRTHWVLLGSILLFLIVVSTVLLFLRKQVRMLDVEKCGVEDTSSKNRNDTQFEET

[6] = Peptide solubility and aggregation; format: physicochemical; details: all conditions tested for CD spectroscopy
How it was run: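 Lyophilized peptide was reconstituted in phosphate buffer (15 mM pH 6.5 or 50 mM pH 4.5) containing 10–20% MeOH or TFE. Samples were vortexed and sonicated 5 min. Concentration was set by absorbance at 280 nm, using 5500 M−1 cm−1 per Trp and 1490 M−1 cm−1 per Tyr. Absorbance had to stay constant over 20 min to exclude aggregation.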

PD-1/hPD-L1 interaction = PD-1/hPD-L1 interaction (Homo sapiens, UniProt Q9NZQ7); assay: PD-L1 T-cell reactivation assay; format: cell-based; details: 5 μM peptide, 6 h at 37 °C, Bio-Glo luminescence, RLU relative to vehicle
PD-1/hPD-L1 interaction, sequence (Q9NZQ7 19-290): as the sequence (Q9NZQ7 19-290) above

[7] = target: human PD‐L1 stably expressed on CHO cells (human, UniProt Q9NZQ7 19-290); assay: flow cytometry on cells
human PD‐L1 stably expressed on CHO cells, sequence (Q9NZQ7 19-290): as above

MALPIFSNTYLSHTDLKNYHILGSSSSGS [SPAM3 scrambled]
binding of sequence-scrambled peptides to CHO-hPD-L1 cells [1]: no significant binding

MSLANYNWSHPSRKDNIHWSLFGSSSSGS [SPAM2 scrambled]
binding of sequence-scrambled peptides to CHO-hPD-L1 cells [1]: no significant binding

SPAM2‐fluorescein: SPAM2 with C-terminal propargylglycine labeled with fluorescein azide by click chemistry (MWSRSDHNLNKFWILHYSANPS-{propargylglycine(fluorescein)}; also: fluorescein azide attached by click chemistry)
labeling of hPD-L1-negative cells (MDA-MB-468 cells): no concentration‐dependent labeling

MPIFLDHILNKFWILHYA-NH2 [SPAM]
serum stability (ex vivo) ([2]; ref Kamalinia et al., 2020): acceptable serum stability | temperature above which irreversible aggregation occurs in thermal denaturation [3]: above 50 °C | koff (hPD-L1): 0.049 ± 0.0009 s⁻¹ | kon (hPD-L1): 1.41e+06 ± 30000 M⁻¹ s⁻¹ | Kd (hPD-L1; K D by BLI, BLI, mean of duplicate): 38 ± 1 nM

I: MYSSTDHILNKFLILHYALNPT[PEG10]K-NH2 / II: MYSSTDHILNKFLILHYALNPT[PEG10] (amide I:24-II:C) [SPAM4]
binding to CHO-hPD-L2 cells [4]: no binding | binding to CHO-mPD-L1 cells [5]: no binding | solubility [6]: low solubility | koff (hPD-L1): 0.000219 ± 4e-06 s⁻¹ | kon (hPD-L1): 2.23e+06 ± 110000 M⁻¹ s⁻¹

MYSSTDHILNKFLILHYALNPT-NH2 [SPAM3]
koff (hPD-L1): 0.00146 ± 1e-05 s⁻¹ | kon (hPD-L1): 5.78e+06 ± 80000 M⁻¹ s⁻¹

SGQYASYHCWCWRDPGRSGGSK [TPP-1, reference compound]
serum stability ([2]; ref Hu et al., 2019): poor serum stability

MWSRSDHNLNKFWILHYSANPS-NH2 [SPAM2]
signal restored in T-cell reactivation assay (PD-1/hPD-L1 interaction): more than 50% | koff (hPD-L1): 0.00264 ± 2e-05 s⁻¹ | kon (hPD-L1): 8.78e+06 ± 210000 M⁻¹ s⁻¹

MWSRSDHNLNKFWILHYSANPS (also: fluorescein (position not given here)) [SPAM2‐fluorescein]
Kd [7]: 15.3 nM

MYSSTDHILNKFLILHYALNPT (also: fluorescein (position not given here)) [fluorescein‐labeled SPAM3]
Kd [7]: 5.15 nM

— paper PMC12376068 (Protein Science : A Publication of the Protein Society, 2025)
